Bioassay records: PubChem BioAssay, several laboratories
Most compounds without a hit are left out; they make up all but 2.1% or so of the library.
PABP FP inh = PABP-poly(A) binding inhibition; P11940; PABP-poly(A) RNA binding, fluorescence polarization; inhibition, % at 35 µM; hit rate 1% among 290,000; AID 2014;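 further: calls also rest on retests at 20 µM and on dose response follow-up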
ZTA counter = blocks Epstein-Barr virus ZTA, an EBNA-1 counter-screen; hit rate 0.15% among 320,000; P03206; AID 2234; inhibition, % at 11 µM; ZTA-DNA binding, fluorescence polarization; in the data active means inhibition above about 33%
Target sequence (P03206 whole entry, looked up): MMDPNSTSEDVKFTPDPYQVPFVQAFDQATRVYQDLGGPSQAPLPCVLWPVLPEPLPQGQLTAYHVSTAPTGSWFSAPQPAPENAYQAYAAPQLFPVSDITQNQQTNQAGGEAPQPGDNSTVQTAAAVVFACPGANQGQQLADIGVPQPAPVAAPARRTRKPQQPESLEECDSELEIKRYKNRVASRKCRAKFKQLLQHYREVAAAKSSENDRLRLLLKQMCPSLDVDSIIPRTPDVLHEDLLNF
PABP1 MLLE inh = inhibitors of microRNA-mediated deadenylation, human PABP1 MLLE binding. AID 588489. inhibition, % at 20 µM. P11940. hit rate 0.36% among 360,000. GST-MLLE / FITC-PAM2 fluorescence polarization; in the data active means inhibition above about 35%, passing the limit was not always enough;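 further: plate controls were DMSO wells with GST-MLLE for no effect and wells lacking GST-MLLE protein for full effect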
eIF4H FP inh = inhibitors of RNA binding by human eIF4H. hit rate 0.94% among 290,000. inhibition, % at 35 µM. eIF4H fluorescence polarization binding assay. AID 2012;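 further: calls also rest on retests at 20 µM and on dose response follow-up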
EBNA-1 inhibitor = blocks EBNA-1 binding to DNA; EBNA-1 DNA binding, fluorescence polarization; inhibition, % at 14.8 µM; hit rate 0.34% among 300,000; in the data active means inhibition above about 28%
NS3 helicase inh = blocks Hepatitis C virus NS3 helicase unwinding; NS3 helicase DNA unwinding, Cy5 molecular beacon fluorescence; inhibition, % at 10.9 µM; hit rate 0.56% among 290,000;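 active means inhibition above the mean of all tested compounds plus 3 SD, set per campaign, cut at about 35% in these data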;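 further: 0% = DMSO wells and 100% = thioflavine S control wells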
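Material: hepatitis C virus NS3 helicase domain fragment enzyme; measured by: Cy5 fluorescence, 0 and 60 min reads; control set: DMSO and thioflavine S; incubation: 60 min unwinding reaction at 25 °C after ATP addition; read-out basis: % inhibition from 60/0 min fluorescence ratio, DMSO 0%, thioflavine S 100%; repeats: singlicate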
Numbers without * were called inactive; ? = inconclusive; . = not tested or not shown; + = active, no number. Unless noted, how the calls were made is not given here.

SMILES	PABP FP inh	ZTA counter	PABP1 MLLE inh	eIF4H FP inh	EBNA-1 inhibitor	NS3 helicase inh
CCOC(=O)CSc1nc2c(sc(=S)n2-c2ccccc2OC)c(=O)n1-c1ccccc1OC	12.3	-9.1	-10.2	4.1	10.8	7.8
CCc1nnc(NC(=O)CSc2ccc(-c3cccs3)nn2)s1	+	-8.7	32.5	?	-6.8	3.0
COc1cc(OC)cc(C(=O)OCCNC(=O)Cn2cnc3c2c(=O)n(C)c(=O)n3C)c1	5.0	7.5	.	-4.1	8.9	-0.5
CCCCn1c(N)c(N(CC(C)C)C(=O)CSc2ccc3c(c2)OCCO3)c(=O)[nH]c1=O	.	6.2	28.5	.	.	.
C=CCOC(=O)c1cc(-c2ccc(/C=C3\C(=O)NC(=O)C(C#N)=C3C)o2)ccc1Cl	51.1*	.	-12.6	70.8*	.	10.0
CN(C)CCCNc1ccc(-c2n[nH]c(=O)c3ccccc23)cc1[N+](=O)[O-]	-19.4	16.1	-11.8	-8.5	-6.5	-29.6
CN(C)CCNCCCNc1c2ccccc2nc2cccc([N+](=O)[O-])c12	.	.	52.4*	.	.	.
O=C(NNc1ccccc1)C(=O)NNc1ccccc1	.	.	-4.1	.	.	.
CCOC(=O)c1[nH]c2ccccc2c1NC(=S)Nc1cccc(C)c1C	15.3	12.8	41.0*	-0.9	-13.4	-2.9
COc1ccc(NC(=S)NCc2ccc(S(N)(=O)=O)cc2)c(OC)c1	119.5	-11.7	-3.8	+	-4.7	6.9
C=CCn1c(C)cc(-c2csc(N)n2)c1C	?	-2.1	28.3	?	3.9	4.1
COc1ccc(Cl)cc1NC(=O)CN(C(=O)c1ccco1)C1CCCCC1	-2.0	5.3	35.6*	0.7	-7.6	-3.0
Cc1nnc(N2C(=O)C(O)=C(C(=O)c3ccco3)C2c2ccc(F)cc2)s1 (configuration not stated)	-18.3	-12.6	33.9	?	0.9	16.8
CCC[N+]1(CC#CC(O)(c2ccccc2)C2CCCCC2)CCCCC1 (configuration not stated)	12.0	2.7	-12.8	5.8	-11.5	-16.6
Cc1csc(NC(=O)c2cc(-c3ccco3)nc3ccccc23)n1	1.9*	-10.0	-16.1	87.9*	-12.4	26.2
O=C1C=C(c2ccccc2)C[C@@H](c2ccc(Cl)cc2)C1	.	-18.4	2.5	.	.	.
CC(=Cc1ccccc1)C=C1SC(=S)N(CCCC(=O)Nc2ccc(C(=O)O)c(O)c2)C1=O	.	.	-2.5	.	.	.
CCOC(=O)COc1nc(-c2ccco2)cc(-c2ccco2)c1C#N	57.7*	4.2	-30.4	88.8*	2.1	8.7
Cc1ccc2nc(-c3ccc(N4C(=NC(=O)CCC(=O)O)SC5CS(=O)(=O)CC54)cc3)sc2c1 (configuration not stated)	+	24.5	-10.2	69.5*	8.2	-16.9
COc1ccc(NC(=O)CN(C)C(=O)CCc2nc3cc(S(=O)(=O)N4CCOCC4)ccc3n2C)cc1	.	-4.7	-3.4	.	2.5	.
CCOc1cc(C2C3=C(CCCC3=O)NC3=C2C(=O)CCC3)ccc1OCCO	7.3	-5.4	40.7*	-8.1	-10.3	0.3
CCCc1cc(=O)oc2cc(OCC(=O)NC(Cc3ccc(Cl)cc3)C(=O)O)ccc12 (configuration not stated)	9.4	-10.8	-6.7	-10.9	5.0	5.3
O=C(O)Cn1nnc(-c2cccs2)n1	3.0	-12.6	7.2	-2.6	-9.9	-2.9
Cc1cccc(/C(N)=N/OC(=O)c2ccc3c(c2)OCO3)c1	71.7*	-6.1	5.3	2.0*	3.8	11.7
CCCSc1cc(NCCOC(=O)CCC)c([N+](=O)[O-])c2nonc12	1.2	-3.5	-5.9	-8.2	-0.9	-2.7
SMILES	PABP FP inh	ZTA counter	PABP1 MLLE inh	eIF4H FP inh	EBNA-1 inhibitor	NS3 helicase inh
CC1=NN(c2ccc(Cl)cc2)C(=O)C1	-25.9	8.8	13.2	7.1	-1.8	1.4
COc1ccc(C(C(=O)NCC2CCCO2)N(C(=O)CNC(=O)c2ccco2)c2ccccc2)cc1OC (configuration not stated)	-0.9	-10.2	2.4	-7.5	-3.1	-2.5
COCCN(C(=O)CSc1ccc2c(c1)OCCO2)c1c(N)n(CC(C)C)c(=O)[nH]c1=O	.	.	42.4*	.	.	.
O=C(O)CCCN1C(=O)C(=O)/C(=C(/O)c2ccc(Cl)cc2)C1c1ccccc1 (configuration not stated)	6.6	9.3	51.2*	-2.2	2.2	-25.1
CCN(Cc1cc2ccc(C)cc2[nH]c1=O)C(=O)c1cccnc1	59.4*	.	.	84.1*	.	9.4
O=C(NC1CCN(C(=S)NCCc2ccccc2)CC1)C1CC1	6.2	8.4	-118.7	-2.0	6.4	-3.8
Clc1ccc(-c2nc3ccc(Cl)cn3c2Cc2ccsc2)cc1	.	.	-3.0	.	.	.
N#C/C(=C/c1ccc(-c2ccccc2[N+](=O)[O-])o1)C(N)=O	-6.1	-3.5	0.5	34.6	2.3	-0.8
CCCOc1ccc(-c2c(=O)n(OCc3ccc([N+](=O)[O-])cc3)c3ccccc3[n+]2[O-])cc1	1.6	-4.9	-4.6	-1.3	11.9	-1.9
COc1cc(C2Nc3cccc4cccc(c34)N2)cc(OC)c1OC(C)=O	57.4*	-1.8	21.4	89.0*	6.2	18.9
CC1(c2ccc3ccccc3c2)NC(=O)N(CC(=O)Nc2cccc(S(=O)(=O)N3CCOCC3)c2)C1=O (configuration not stated)	-6.5	-9.6	-2.7	-7.9	4.5	-4.9
CC1=CC(=O)C=CC1=Nc1ccc(N(C)C)cc1	.	.	50.7*	.	.	.
N[C@@H](C(=O)N[C@@H]1C(=O)N2C(C(=O)O)=C(Cl)CS[C@H]12)c1ccccc1	2.0	12.6	20.0	3.8	5.5	6.4
COC(=O)c1cc(C(=O)OC)cc(-n2c(C)cc(C(=O)CC#N)c2C)c1	87.3*	-2.5	-2.9	59.2*	-6.2	26.4
O=C1NN(c2ccccc2)C(=O)/C1=C/c1ccc(-c2ccc(C(=O)O)cc2)o1	69.5*	4.4	-20.4	67.9*	0.1	0.5
N#C/C(=C\c1ccc(-c2cccc(Cl)c2)o1)C(=O)Nc1cccc2cccnc12	85.5*	5.8	-7.2	81.7*	-9.5	6.1
O=c1c2cccc3c(N4CCOCC4)ccc(c32)c2nc3ccccc3n12	122.4*	.	.	122.4	.	.
CC(=O)Nc1ccc(Nc2nc(-c3cc4ccccc4oc3=O)cs2)cc1	12.1	.	-59.6	-6.4	.	5.2
O=C(COC(=O)c1cccnc1Cl)c1ccc2c(c1)OCCO2	29.4	-7.3	0.2	-1.6	0.8	-8.8
CCOC(=O)N1CCN(C(=O)CNS(=O)(=O)c2cccs2)CC1	-3.9	8.3	5.3	-4.6	-2.4	-0.5
CC(C)CNS(=O)(=O)c1ccc(CC(C)C)cc1	-17.0	6.3	-4.2	-15.0	-3.1	0.9
O=C(NC12CC3CC(CC(C3)C1)C2)C1CCCN1C(=O)NC1CCCCC1 (configuration not stated)	5.0	-6.6	9.5	-14.6	-12.7	0.6
Cc1cccc(C(=O)NCCC(=O)Nc2nc(C)c(Cc3ccc4c(c3)OCO4)s2)c1	76.6*	-1.7	-9.0	+	-3.6	3.3
COC(=O)C(C(=O)OC)=C(/C=C/N(C)C)N(C)C	-3.7	-9.9	1.8	-3.1	5.6	-0.6
Cc1cccc(/C=N/NC(=O)Cn2nc(C)cc2C)n1	3.8*	-1.1	3.8	102.5*	6.8	1.4
CC[C@@]1(O)C(=O)OCc2c1cc1n(c2=O)Cc2cc3c(N)cccc3nc2-1	28.9*	9.5	-8.9	91.6*	15.5	.
OC[C@H]1O[C@@H](n2cnc3c(Nc4ccccc4)ncnc32)[C@H](O)[C@@H]1O	116.4*	2.6	3.0	+	1.7	-1.0
O=C(O)c1cc(-c2cccs2)nn1-c1cccc(Cl)c1	4.9	3.7	12.2	9.9	0.1	7.4
CN(C)CCCNc1c2c(nc3ccccc13)CCC2	60.3*	-4.4	17.9	42.2	-7.9	-9.4
